# Measurements taken from ChEMBL document CHEMBL4028913, “Discovery of Novel Potent VEGFR-2 Inhibitors Exerting Significant Antiproliferative Activity against Cancer Cell Lines” (J Med Chem, 2018).
# Calls of active or inactive are those of the source. No cut-off for these calls is given here.
# What was measured:
# [1] = Potency index, ratio of sorafenib GI50 to test compound GI50 for human renal cancer cells; format: functional, Renal cancer cell
# Procedure, shortened: (§1)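 GI50 is the concentration giving 50% reduction in net protein increase relative to control. Potency index is the reference-drug GI50 divided by the test-compound GI50.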
# HUVEC = assay: Growth inhibition of HUVEC at 10 uM after 72 hrs by CellTiter-Glo assay relative to control; format: functional; details: Homo sapiens, read-out: GI
# Procedure, shortened: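 Cells in exponential phase seeded at 2000–4000 cells/well, then exposed 72 h at 37 °C, 5% CO2 with 0.1% final DMSO. Single-point screen at 10 μM final. […] Read-out was CellTiter-Glo luminescence.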
# HL-60(TB) = assay: Cytotoxicity against human HL-60(TB) cells after 48 hrs by SRB assay; format: functional; details: HL-60, 48 h
# Procedure, shortened: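 NCI-60 panel screen. Cells grown in RPMI 1640 with 5% FBS and 2 mM L-glutamine, plated at 5000–40 000 cells/well by doubling time, and preincubated 24 h at 37 °C in 5% CO2; Tz plates fixed at drug addition. Five concentrations, 1-log steps from 10−4 to 10−8 M, for 48 h. Suspension cells fixed with TCA (16% final), stained with 0.4% SRB, read at 515 nm. GI50, TGI and LC50 from percent-growth formulas.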
# MOLT-4 = assay: Cytotoxicity against human MOLT4 cells after 48 hrs by SRB assay; format: functional; details: MOLT-4, 48 h
# Procedure, shortened: (§2)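 NCI-60 panel; cells grown in RPMI 1640 with 5% FBS and 2 mM L-glutamine, plated at 5000–40 000 cells/well by doubling time, preincubated 24 h (37 °C, 5% CO2). Drug added at five concentrations, 1-log steps from 10−4 to 10−8 M, for 48 h. Fixed with TCA, stained with 0.4% SRB, absorbance read at 515 nm. Percent growth computed against time-zero and untreated controls; GI50, TGI and LC50 derived.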
# RPMI-8226 = assay: Cytotoxicity against human RPMI8226 cells after 48 hrs by SRB assay; format: functional; details: RPMI-8226, 48 h; procedure, shortened: as §2
# EKVX = assay: Cytotoxicity against human EKVX cells after 48 hrs by SRB assay; format: functional; procedure, shortened: as §2
# HOP-92 = assay: Cytotoxicity against human HOP92 cells after 48 hrs by SRB assay; format: functional; details: HOP-92, 48 h; procedure, shortened: as §2
# NCI-H23 = assay: Cytotoxicity against human NCI-H23 cells after 48 hrs by SRB assay; format: functional; details: NCI-H23, 48 h; procedure, shortened: as §2
# NCI-H460 = assay: Cytotoxicity against human NCI-H460 cells after 48 hrs by SRB assay; format: functional; details: NCI-H460, 48 h; procedure, shortened: as §2
# HCC 2998 = assay: Cytotoxicity against human HCC2998 cells after 48 hrs by SRB assay; format: functional; details: HCC 2998, 48 h; procedure, shortened: as §2
# HCT-116 = assay: Cytotoxicity against human HCT116 cells after 48 hrs by SRB assay; format: functional; details: HCT-116, 48 h; procedure, shortened: as §2
# HT-29 = assay: Cytotoxicity against human HT-29 cells after 48 hrs by SRB assay; format: functional; details: HT-29, 48 h; procedure, shortened: as §2
# SF-268 = assay: Cytotoxicity against human SF268 cells after 48 hrs by SRB assay; format: functional; details: SF-268, 48 h; procedure, shortened: as §2
# LOX IMVI = assay: Cytotoxicity against human LOXIMVI cells after 48 hrs by SRB assay; format: functional; procedure, shortened: as §2
# SK-MEL-5 = assay: Cytotoxicity against human SK-MEL-5 cells after 48 hrs by SRB assay; format: functional; details: SK-MEL-5, 48 h; procedure, shortened: as §2
# SK-OV-3 = assay: Cytotoxicity against human SKOV3 cells after 48 hrs by SRB assay; format: functional; details: SK-OV-3, 48 h; procedure, shortened: as §2
# A498 = assay: Cytotoxicity against human A498 cells after 48 hrs by SRB assay; format: functional; details: A498, 48 h; procedure, shortened: as §2
# UO-31 = assay: Cytotoxicity against human UO31 cells after 48 hrs by SRB assay; format: functional; details: UO-31, 48 h
# Procedure, shortened: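 NCI-60 panel, five doses at 1-log steps from 10−4 to 10−8 M. Cells grown in RPMI 1640 with 5% FBS and 2 mM L-glutamine, seeded at 5000–40 000 cells/well and preincubated 24 h. Tz plates were TCA-fixed at drug addition. Drug exposure 48 h at 37 °C, then TCA fixation, 0.4% SRB stain and absorbance at 515 nm. GI50 taken from percent growth relative to Tz and control.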
# PC-3 = assay: Cytotoxicity against human PC3 cells after 48 hrs by SRB assay; format: functional; details: PC-3, 48 h; procedure, shortened: as §2
# Hs-578T = assay: Cytotoxicity against human Hs 578T cells after 48 hrs by SRB assay; format: functional; procedure, shortened: as §2
# [2] = Potency index, ratio of sorafenib TGI to test compound TGI for human renal cancer cells; format: functional, Renal cancer cell
# [3] = Potency index, ratio of sorafenib GI50 to test compound GI50 for human ovarian cancer cells; format: functional, Ovarian cancer cell; procedure, shortened: as §1
# [4] = Potency index, ratio of sunitinib GI50 to test compound GI50 for human breast cancer cells; format: functional, Breast cancer cell; procedure, shortened: as §1
# [5] = Potency index, ratio of sorafenib GI50 to test compound GI50 for human CNS cancer cells; format: functional, CNS cancer cell; procedure, shortened: as §1
# [6] = target: Fibroblast growth factor receptor 1 (Homo sapiens) (UniProt P11362); assay: Inhibition of human FGFR1 at 0.5 uM relative to control
# [7] = target: Fibroblast growth factor receptor 2 (Homo sapiens) (UniProt P21802); assay: Inhibition of human FGFR2 at 0.5 uM relative to control
# [8] = target: Ephrin type-A receptor 5 (Homo sapiens) (UniProt P54756); assay: Inhibition of human EPHA5 at 0.5 uM relative to control
# [9] = target: Vascular endothelial growth factor receptor 3 (Homo sapiens) (UniProt P35916); assay: Inhibition of human Flt4 at 0.5 uM relative to control
# [10] = target: Tyrosine-protein kinase HCK (Homo sapiens) (UniProt P08631); assay: Inhibition of human HCK at 0.5 uM relative to control
# [11] = read-out: LC50 (the source's name)
# Chain of Ephrin type-A receptor 5 (Homo sapiens) (P54756 whole entry): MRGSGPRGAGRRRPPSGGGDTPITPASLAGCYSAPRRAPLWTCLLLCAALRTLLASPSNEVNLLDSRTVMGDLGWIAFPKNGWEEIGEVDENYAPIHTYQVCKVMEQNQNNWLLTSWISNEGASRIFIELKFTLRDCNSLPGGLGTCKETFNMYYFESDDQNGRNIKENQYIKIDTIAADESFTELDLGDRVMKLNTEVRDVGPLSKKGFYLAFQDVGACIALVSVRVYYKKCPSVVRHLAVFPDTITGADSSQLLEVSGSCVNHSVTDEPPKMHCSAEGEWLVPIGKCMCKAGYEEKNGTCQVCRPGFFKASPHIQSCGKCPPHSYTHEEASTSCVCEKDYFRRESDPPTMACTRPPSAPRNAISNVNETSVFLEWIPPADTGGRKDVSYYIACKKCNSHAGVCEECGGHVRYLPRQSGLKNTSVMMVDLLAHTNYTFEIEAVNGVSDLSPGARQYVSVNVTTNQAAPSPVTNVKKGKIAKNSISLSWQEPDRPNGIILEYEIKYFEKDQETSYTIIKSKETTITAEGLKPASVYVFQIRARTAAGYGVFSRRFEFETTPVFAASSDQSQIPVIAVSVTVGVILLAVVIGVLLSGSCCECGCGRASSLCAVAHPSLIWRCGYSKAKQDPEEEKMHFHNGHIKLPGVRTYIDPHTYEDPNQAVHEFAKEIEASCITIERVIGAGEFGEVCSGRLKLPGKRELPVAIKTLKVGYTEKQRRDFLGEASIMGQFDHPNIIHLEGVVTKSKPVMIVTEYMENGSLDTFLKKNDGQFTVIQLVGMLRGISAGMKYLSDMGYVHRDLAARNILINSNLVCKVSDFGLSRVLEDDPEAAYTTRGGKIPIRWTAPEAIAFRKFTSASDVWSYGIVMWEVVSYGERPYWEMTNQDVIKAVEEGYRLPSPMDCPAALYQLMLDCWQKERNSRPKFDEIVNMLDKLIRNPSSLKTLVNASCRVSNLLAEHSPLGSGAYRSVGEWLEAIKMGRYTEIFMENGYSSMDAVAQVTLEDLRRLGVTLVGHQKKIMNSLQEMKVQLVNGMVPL
# Chain of Fibroblast growth factor receptor 2 (Homo sapiens) (P21802 22-821 limits assumed): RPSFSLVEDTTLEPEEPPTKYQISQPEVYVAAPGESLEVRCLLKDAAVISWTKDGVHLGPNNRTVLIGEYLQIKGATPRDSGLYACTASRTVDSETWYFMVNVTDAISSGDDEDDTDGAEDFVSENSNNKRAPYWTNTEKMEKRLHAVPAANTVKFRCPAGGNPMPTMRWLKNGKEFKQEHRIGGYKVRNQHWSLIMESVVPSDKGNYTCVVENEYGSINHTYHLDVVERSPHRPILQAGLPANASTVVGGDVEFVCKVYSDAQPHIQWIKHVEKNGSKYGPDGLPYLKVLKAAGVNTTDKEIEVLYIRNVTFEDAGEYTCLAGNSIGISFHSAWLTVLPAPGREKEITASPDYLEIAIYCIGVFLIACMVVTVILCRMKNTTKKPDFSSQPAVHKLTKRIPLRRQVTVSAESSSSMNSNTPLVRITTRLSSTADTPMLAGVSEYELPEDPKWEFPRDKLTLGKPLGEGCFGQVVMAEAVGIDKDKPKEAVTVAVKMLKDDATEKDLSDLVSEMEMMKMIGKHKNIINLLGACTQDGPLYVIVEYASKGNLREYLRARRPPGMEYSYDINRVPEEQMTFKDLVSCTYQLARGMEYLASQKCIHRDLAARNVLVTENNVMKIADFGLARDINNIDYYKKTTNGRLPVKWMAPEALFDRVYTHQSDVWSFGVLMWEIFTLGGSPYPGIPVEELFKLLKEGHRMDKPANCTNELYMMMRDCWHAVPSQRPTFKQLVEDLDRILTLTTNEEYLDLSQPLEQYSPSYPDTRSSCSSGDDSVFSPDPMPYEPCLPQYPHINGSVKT
# Chain of Tyrosine-protein kinase HCK (Homo sapiens) (P08631 2-526 limits assumed): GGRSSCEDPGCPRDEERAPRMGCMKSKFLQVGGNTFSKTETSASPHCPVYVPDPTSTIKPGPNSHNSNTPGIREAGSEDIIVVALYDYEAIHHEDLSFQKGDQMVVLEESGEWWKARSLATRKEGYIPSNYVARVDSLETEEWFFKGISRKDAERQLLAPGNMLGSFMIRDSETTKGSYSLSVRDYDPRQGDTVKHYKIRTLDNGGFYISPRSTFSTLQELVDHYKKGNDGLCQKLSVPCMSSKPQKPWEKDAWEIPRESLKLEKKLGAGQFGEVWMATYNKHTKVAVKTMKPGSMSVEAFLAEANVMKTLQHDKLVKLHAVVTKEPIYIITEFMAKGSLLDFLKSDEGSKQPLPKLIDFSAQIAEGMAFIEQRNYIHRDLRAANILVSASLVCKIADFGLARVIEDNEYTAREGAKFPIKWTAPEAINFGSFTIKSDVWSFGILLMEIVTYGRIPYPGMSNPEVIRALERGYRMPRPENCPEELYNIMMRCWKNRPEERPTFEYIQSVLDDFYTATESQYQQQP
# Chain of Vascular endothelial growth factor receptor 3 (Homo sapiens) (P35916 whole entry): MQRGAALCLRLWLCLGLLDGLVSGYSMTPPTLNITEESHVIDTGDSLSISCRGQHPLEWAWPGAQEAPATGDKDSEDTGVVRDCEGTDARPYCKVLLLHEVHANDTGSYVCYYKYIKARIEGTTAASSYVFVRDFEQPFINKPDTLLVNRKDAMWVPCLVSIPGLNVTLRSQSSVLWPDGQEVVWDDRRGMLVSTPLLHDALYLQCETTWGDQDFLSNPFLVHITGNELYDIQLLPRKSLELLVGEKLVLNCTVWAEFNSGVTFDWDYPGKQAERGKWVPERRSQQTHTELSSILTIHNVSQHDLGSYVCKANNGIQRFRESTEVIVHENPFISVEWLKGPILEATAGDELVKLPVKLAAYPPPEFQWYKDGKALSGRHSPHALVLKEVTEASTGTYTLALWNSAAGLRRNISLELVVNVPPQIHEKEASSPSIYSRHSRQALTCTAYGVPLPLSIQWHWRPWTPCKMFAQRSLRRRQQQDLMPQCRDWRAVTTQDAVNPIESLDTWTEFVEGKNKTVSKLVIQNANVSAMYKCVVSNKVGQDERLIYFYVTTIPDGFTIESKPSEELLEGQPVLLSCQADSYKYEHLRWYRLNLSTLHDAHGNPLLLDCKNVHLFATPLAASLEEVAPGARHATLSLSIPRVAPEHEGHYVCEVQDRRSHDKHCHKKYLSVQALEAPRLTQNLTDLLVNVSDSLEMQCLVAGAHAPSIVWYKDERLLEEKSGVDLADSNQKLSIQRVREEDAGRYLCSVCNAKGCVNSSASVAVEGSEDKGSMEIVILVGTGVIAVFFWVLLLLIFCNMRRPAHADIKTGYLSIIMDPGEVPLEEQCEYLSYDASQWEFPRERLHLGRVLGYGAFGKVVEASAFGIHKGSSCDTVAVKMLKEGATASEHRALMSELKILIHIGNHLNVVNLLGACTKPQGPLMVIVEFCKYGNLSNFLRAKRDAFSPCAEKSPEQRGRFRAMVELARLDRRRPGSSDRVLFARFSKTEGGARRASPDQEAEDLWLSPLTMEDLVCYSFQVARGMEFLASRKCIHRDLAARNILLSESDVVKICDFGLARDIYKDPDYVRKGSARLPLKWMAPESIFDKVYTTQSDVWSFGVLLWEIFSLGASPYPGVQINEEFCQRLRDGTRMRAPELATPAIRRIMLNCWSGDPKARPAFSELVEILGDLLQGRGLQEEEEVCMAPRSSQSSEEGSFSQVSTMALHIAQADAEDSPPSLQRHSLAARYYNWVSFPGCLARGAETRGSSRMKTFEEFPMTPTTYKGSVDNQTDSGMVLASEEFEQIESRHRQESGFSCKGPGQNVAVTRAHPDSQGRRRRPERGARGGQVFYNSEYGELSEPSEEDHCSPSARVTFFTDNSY
# Chain of Fibroblast growth factor receptor 1 (Homo sapiens) (P11362 22-822 limits assumed): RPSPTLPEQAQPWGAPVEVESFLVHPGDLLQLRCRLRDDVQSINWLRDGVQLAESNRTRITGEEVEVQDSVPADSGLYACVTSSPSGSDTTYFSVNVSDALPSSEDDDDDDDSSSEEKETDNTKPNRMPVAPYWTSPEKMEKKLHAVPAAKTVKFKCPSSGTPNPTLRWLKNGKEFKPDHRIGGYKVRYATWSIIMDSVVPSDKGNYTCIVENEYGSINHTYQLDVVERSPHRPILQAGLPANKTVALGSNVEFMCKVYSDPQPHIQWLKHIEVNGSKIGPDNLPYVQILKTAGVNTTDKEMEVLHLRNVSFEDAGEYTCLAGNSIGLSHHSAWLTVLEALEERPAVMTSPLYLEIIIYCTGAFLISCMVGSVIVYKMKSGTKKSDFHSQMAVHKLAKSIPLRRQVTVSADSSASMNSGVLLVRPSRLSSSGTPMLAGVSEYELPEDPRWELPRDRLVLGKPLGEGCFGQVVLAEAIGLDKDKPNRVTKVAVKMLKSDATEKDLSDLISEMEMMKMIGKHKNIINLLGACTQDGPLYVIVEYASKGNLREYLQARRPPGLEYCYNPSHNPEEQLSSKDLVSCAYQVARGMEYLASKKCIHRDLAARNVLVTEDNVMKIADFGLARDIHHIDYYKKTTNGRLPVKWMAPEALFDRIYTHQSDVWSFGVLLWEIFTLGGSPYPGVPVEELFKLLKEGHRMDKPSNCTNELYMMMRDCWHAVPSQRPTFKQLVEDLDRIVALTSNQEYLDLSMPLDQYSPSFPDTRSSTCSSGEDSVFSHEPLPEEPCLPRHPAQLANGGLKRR
compound,measurement,setting,value
COc1cc2ncnc(Oc3ccc(NC(=O)Nc4ccc(CN5CCOCC5)c(C(F)(F)F)c4)c4ccccc34)c2cc1OC,RatioGI50,[1],9.5
same,inhibition of growth at 10 µM,HUVEC,97.1%
same,GI50,HL-60(TB),0.38 µM
same,TGI,HL-60(TB),2.14 µM
same,CC50,HL-60(TB); [11],> 100 µM
same,GI50,MOLT-4,0.19 µM
same,TGI,MOLT-4,1.82 µM
same,CC50,MOLT-4; [11],> 100 µM
same,GI50,RPMI-8226,0.39 µM
same,TGI,RPMI-8226,2.95 µM
same,CC50,RPMI-8226; [11],> 100 µM
same,GI50,EKVX,0.45 µM
same,TGI,EKVX,6.46 µM
same,CC50,EKVX; [11],67.6 µM
same,GI50,HOP-92,0.32 µM
same,TGI,HOP-92,7.76 µM
same,CC50,HOP-92; [11],91.2 µM
same,GI50,NCI-H23,0.62 µM
same,TGI,NCI-H23,3.98 µM
same,CC50,NCI-H23; [11],> 100 µM
same,GI50,NCI-H460,1.41 µM
same,TGI,NCI-H460,4.27 µM
same,CC50,NCI-H460; [11],25.7 µM
same,GI50,HCC 2998,5.25 µM
same,TGI,HCC 2998,20.9 µM
same,CC50,HCC 2998; [11],75.9 µM
same,GI50,HCT-116,0.79 µM
same,TGI,HCT-116,2.57 µM
same,CC50,HCT-116; [11],7.08 µM
same,GI50,HT-29,0.45 µM
same,TGI,HT-29,13.2 µM
same,CC50,HT-29; [11],> 100 µM
same,GI50,SF-268,0.46 µM
same,TGI,SF-268,15.8 µM
same,CC50,SF-268; [11],79.4 µM
same,GI50,LOX IMVI,1.1 µM
same,TGI,LOX IMVI,2.82 µM
same,CC50,LOX IMVI; [11],7.24 µM
same,GI50,SK-MEL-5,0.45 µM
same,TGI,SK-MEL-5,2.69 µM
same,CC50,SK-MEL-5; [11],17 µM
same,GI50,SK-OV-3,0.23 µM
same,TGI,SK-OV-3,0.95 µM
same,CC50,SK-OV-3; [11],37.1 µM
same,GI50,A498,0.05 µM
same,TGI,A498,0.52 µM
same,CC50,A498; [11],30.9 µM
same,GI50,UO-31,0.2 µM
same,TGI,UO-31,10.2 µM
same,CC50,UO-31; [11],38 µM
same,GI50,PC-3,1.78 µM
same,TGI,PC-3,12.6 µM
same,CC50,PC-3; [11],> 100 µM
same,GI50,Hs-578T,1.12 µM
same,TGI,Hs-578T,9.33 µM
same,CC50,Hs-578T; [11],> 100 µM
same,Ratio,[2],3.2
same,RatioGI50,[3],3.9 - 9.5
same,RatioGI50,[4],5 - 7.7
same,RatioGI50,[5],1.6 - 2.9
same,inhibition,[6],> 96%
same,inhibition,[7],> 96%
same,inhibition,[8],Active
same,inhibition,[9],Active
same,inhibition,[10],Active
